The results in this text go back to ChEMBL document CHEMBL4004794, “Identification of Neuroprotective Spoxazomicin and Oxachelin Glycosides via Chemoenzymatic Glycosyl-Scanning” (J Nat Prod, 2017).

Active and inactive are the calls of the source. The calls are words filed in the database; no cut-off is given here.

One experiment deals with Escherichia coli. Briefly: Antibacterial activity against Escherichia coli NRRL B-3708 at <= 60 to 120 uM. It counts as functional. An outline of the steps:
(§1)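 Run in triplicate by the group's previously reported protocols. Compounds were tested up to 60–120 μM against bacteria and yeast, and up to 20 μM against non-small-cell lung A549 cells. Bacterial strains were S. aureus ATCC 6538, M. luteus NRRL B-287, E. coli NRRL B-3708 and S. enterica ATCC 10708. The yeast was S. cerevisiae ATCC 204508.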

Another experiment has as its system Staphylococcus aureus. Briefly: Antibacterial activity against Staphylococcus aureus ATCC 6538 at <= 60 to 120 uM. It counts as functional. An outline of the steps: as §1
In another experiment the test system is Saccharomyces cerevisiae. Briefly: Antifungal activity against Saccharomyces cerevisiae ATCC 204508 at <= 60 to 120 uM. In kind it is functional. An outline of the steps: as §1
In another experiment the test system is A549. Briefly: Cytotoxicity against human A549 cells at <= 20 uM. In kind it is functional, cell-based. The method, boiled down:
as §1

Another experiment relates to Micrococcus luteus. The experiment can be described thus: Antibacterial activity against Micrococcus luteus NRRL B-287 at <= 60 to 120 uM. In kind it is functional. The method, boiled down: as §1
Experiment [1] relates to Salmonella enterica subsp. enterica serovar Choleraesuis str. ATCC 10708. Briefly: Antibacterial activity against Salmonella enterica ATCC 10708 at <= 60 to 120 uM. In kind it is functional. An outline of the steps:
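Run in triplicate against S. enterica ATCC 10708, a strain obtained from ATCC. Compounds were tested at concentrations up to ≤60−120 μM.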

The test system of experiment [2] is Hippocampal neurone. Briefly: Neuroprotective activity against EtOH-induced cytotoxicity in Sprague-Dawley rat primary hippocampal neurons assessed as decrease in propidium iodide uptake at 0.01 to 1 uM after 48 hrs by fluorescence microscopic method. It counts as functional, cell-based. The method, boiled down: (§2)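 Rat hippocampus-derived primary cell cultures were exposed for 48 h to 100 mM EtOH, with or without compound (0.01–1.0 μM, dose–response). A DMSO control was included. Damage was read as propidium iodide uptake into compromised cells.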

For experiment [3], the system named is Hippocampal neurone. Briefly: Neuroprotective activity against EtOH-induced cytotoxicity in Sprague-Dawley rat primary hippocampal neurons assessed as decrease in propidium iodide uptake at 0.1 to 1 uM after 48 hrs by fluorescence microscopic method. It counts as functional, cell-based. An outline of the steps:
as §2

In experiment [4] the test system is Hippocampal neurone. The experiment can be described thus: Neuroprotective activity against EtOH-induced cytotoxicity in Sprague-Dawley rat primary hippocampal neurons assessed as decrease in propidium iodide uptake at 0.01 to 0.1 uM after 48 hrs by fluorescence microscopic method. It counts as functional, cell-based. An outline of the steps:
as §2

Experiment [5] deals with Hippocampal neurone. The experiment can be described thus: Neuroprotective activity against EtOH-induced cytotoxicity in Sprague-Dawley rat primary hippocampal neurons assessed as decrease in propidium iodide uptake at 1 uM after 48 hrs by fluorescence microscopic method. In kind it is functional, cell-based. The method, boiled down:
as §2

For the compound `O=CN(O)CCC[C@@H](NC(=O)[C@H](CO)NC(=O)[C@@H]1COC(c2ccccc2O[C@@H]2O[C@H](CO)[C@@H](O)[C@H](O)[C@H]2O)=N1)C(=O)NCCC(=O)N[C@@H]1CCCN(O)C1=O`, the outcome (in the experiment on Escherichia coli; with Staphylococcus aureus; in the experiment with Saccharomyces cerevisiae; in the experiment with A549; with Micrococcus luteus; in [1]) was inactive.
On to `C[C@H](CO)NC(=O)c1ccccc1O`, for which the result (in the experiment on Escherichia coli; with Staphylococcus aureus; with Saccharomyces cerevisiae; in the experiment on A549; in the experiment with Micrococcus luteus; in experiment [1]) was inactive.
In the case of `C[C@@H](CO)NC(=O)c1ccccc1O`, the outcome (in the experiment with Escherichia coli; in the experiment on Staphylococcus aureus; in the experiment on Saccharomyces cerevisiae; in the experiment with A549; in the experiment on Micrococcus luteus; in experiment [1]) was inactive.
For `C[C@H](CO)NC(=O)c1ccccc1O[C@@H]1O[C@H](CO)[C@@H](O)[C@H](O)[C@H]1N`, the result (with Escherichia coli; with Staphylococcus aureus; in the experiment with Saccharomyces cerevisiae; with A549; in the experiment with Micrococcus luteus; in experiment [1]) was inactive.
In the case of `C[C@H](CO)NC(=O)c1ccccc1O[C@@H]1O[C@H](CO)[C@@H](O)[C@H](O)[C@H]1O`, the result (with Escherichia coli; in the experiment with Staphylococcus aureus; in the experiment with Saccharomyces cerevisiae; in the experiment with A549; in the experiment on Micrococcus luteus; in [1]) was inactive.
Take `O=CN(O)CCC[C@@H](NC(=O)[C@H](CO)NC(=O)[C@@H]1COC(c2ccccc2O)=N1)C(=O)NCCC(=O)N[C@@H]1CCCN(O)C1=O`: the result (in the experiment with Escherichia coli; in the experiment with Staphylococcus aureus; in the experiment with Saccharomyces cerevisiae; with A549; with Micrococcus luteus; in [1]) was inactive.
In the case of `NC(=O)[C@@H]1COC(c2ccccc2O)=N1`, the result (in the experiment with Escherichia coli; in the experiment with Staphylococcus aureus; with Saccharomyces cerevisiae; with A549; with Micrococcus luteus; in experiment [1]) was inactive.
For the compound `O=C(NC(CO)CO)c1ccccc1O[C@@H]1O[C@H](CO)[C@@H](O)[C@H](O)[C@H]1O`, the result (in the experiment with Escherichia coli; with Staphylococcus aureus; with Saccharomyces cerevisiae; with A549; in the experiment with Micrococcus luteus; in experiment [1]) was inactive.
Turning to `OC[C@@H]1COC(c2ccccc2O)=N1`, the outcome (in the experiment on Escherichia coli; with Staphylococcus aureus; in the experiment with Saccharomyces cerevisiae; in the experiment on A549; in the experiment on Micrococcus luteus; in experiment [1]) was inactive.
On to `N[C@H]1[C@H](Oc2ccccc2C2=N[C@H](C(=O)N[C@@H](CO)C(=O)N[C@H](CCCN(O)C=O)C(=O)NCCC(=O)N[C@@H]3CCCN(O)C3=O)CO2)O[C@H](CO)[C@@H](O)[C@@H]1O`, for which the result (in the experiment with Escherichia coli; in the experiment with Staphylococcus aureus; in the experiment on Saccharomyces cerevisiae; in the experiment with A549; with Micrococcus luteus; in experiment [1]) was inactive.
As to `N[C@H]1[C@H](Oc2ccccc2C(=O)NC(CO)CO)O[C@H](CO)[C@@H](O)[C@@H]1O`, the outcome (with Escherichia coli; in the experiment with Staphylococcus aureus; in the experiment with Saccharomyces cerevisiae; with A549; in the experiment on Micrococcus luteus; in experiment [1]) was inactive.
Turning to `N[C@H]1[C@H](Oc2ccccc2C2=N[C@H](CO)CO2)O[C@H](CO)[C@@H](O)[C@@H]1O`, the result with Escherichia coli, in the experiment with Staphylococcus aureus, in the experiment with Saccharomyces cerevisiae, in the experiment on A549, with Hippocampal neurone [2] and with Micrococcus luteus was inactive. Further, in experiment [1], the result was inactive.
Turning to `O=C(NC(CO)CO)c1ccccc1O`, the outcome (with Escherichia coli; with Staphylococcus aureus; in the experiment on Saccharomyces cerevisiae; in the experiment with A549; in the experiment on Micrococcus luteus; in experiment [1]) was inactive.
As to `NC(=O)[C@@H]1COC(c2ccccc2O[C@@H]2O[C@H](CO)[C@@H](O)[C@H](O)[C@H]2O)=N1`, the result in the experiment on Hippocampal neurone [3] was Active. For the same compound, the result in the experiment on Escherichia coli, in the experiment with Hippocampal neurone [4], with Staphylococcus aureus, in the experiment on Saccharomyces cerevisiae, in the experiment on A549 and in the experiment on Micrococcus luteus was inactive. The result in [1] was inactive.
For `OC[C@@H]1COC(c2ccccc2O[C@@H]2O[C@H](CO)[C@@H](O)[C@H](O)[C@H]2O)=N1`, the result with Escherichia coli, in the experiment with Staphylococcus aureus, with Saccharomyces cerevisiae, in the experiment on Hippocampal neurone [5], in the experiment with A549 and with Micrococcus luteus was inactive. For the same compound, the outcome in experiment [1] was inactive. For the same compound, the outcome in the experiment on Hippocampal neurone [4] was Active.
As for `OC[C@H]1O[C@@H](OC[C@@H]2COC(c3ccccc3O)=N2)[C@H](O)[C@@H](O)[C@@H]1O`, the outcome (in the experiment with Escherichia coli; in the experiment on Staphylococcus aureus; in the experiment with Saccharomyces cerevisiae; in the experiment on A549; in the experiment with Micrococcus luteus; in experiment [1]) was inactive.
Turning to `C[C@@H](CO)NC(=O)c1ccccc1O[C@@H]1O[C@H](CO)[C@@H](O)[C@H](O)[C@H]1N`, the outcome (with Escherichia coli; in the experiment on Staphylococcus aureus; in the experiment on Saccharomyces cerevisiae; in the experiment on A549; in the experiment on Micrococcus luteus; in experiment [1]) was inactive.
For `C[C@@H](CO)NC(=O)c1ccccc1O[C@@H]1O[C@H](CO)[C@@H](O)[C@H](O)[C@H]1O`, the outcome (in the experiment on Escherichia coli; with Staphylococcus aureus; in the experiment with Saccharomyces cerevisiae; with A549; with Micrococcus luteus; in experiment [1]) was inactive.
